# Bioassay records from PubChem BioAssay.
# Shown are actives, neighbours in structure and some others; about 2.3% of the full set was active somewhere.
# TRPC6 act = mouse TRPC6 channel activators, primary screen, cell-based, HEK293, membrane potential dye; B-score at 10 µM; Short transient receptor potential channel 6 (Mus musculus), Q61143; HEK293-TRPC6 membrane potential dye fluorescence; hits give high values; 0.13% of 310,000 active;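 active = B-score of the integrated fluorescence ratio above library mean plus 3 SD, and starting fluorescence ratio within library mean plus 5 SD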;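 note: higher score means more depolarization so channel activation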
# TRPC4 act = activators of mouse TRPC4 channel, primary screen, Fluo4 calcium, HEK293 TRPC4beta/mu-opioid cells. Short transient receptor potential channel 4 (Mus musculus), Q9QUQ5. Fluo4 calcium fluorescence; hits give high values. B-score at 10 µM. 0.49% of 310,000 active. AID 2237, 2010;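 active = B-score above 5 SD of library B-scores, and initial fluorescence ratio not above library mean plus 5 SD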;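 note: positive B-score marks a calcium rise read as TRPC4 activation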
# Target sequence (Q9QUQ5 whole entry, looked up): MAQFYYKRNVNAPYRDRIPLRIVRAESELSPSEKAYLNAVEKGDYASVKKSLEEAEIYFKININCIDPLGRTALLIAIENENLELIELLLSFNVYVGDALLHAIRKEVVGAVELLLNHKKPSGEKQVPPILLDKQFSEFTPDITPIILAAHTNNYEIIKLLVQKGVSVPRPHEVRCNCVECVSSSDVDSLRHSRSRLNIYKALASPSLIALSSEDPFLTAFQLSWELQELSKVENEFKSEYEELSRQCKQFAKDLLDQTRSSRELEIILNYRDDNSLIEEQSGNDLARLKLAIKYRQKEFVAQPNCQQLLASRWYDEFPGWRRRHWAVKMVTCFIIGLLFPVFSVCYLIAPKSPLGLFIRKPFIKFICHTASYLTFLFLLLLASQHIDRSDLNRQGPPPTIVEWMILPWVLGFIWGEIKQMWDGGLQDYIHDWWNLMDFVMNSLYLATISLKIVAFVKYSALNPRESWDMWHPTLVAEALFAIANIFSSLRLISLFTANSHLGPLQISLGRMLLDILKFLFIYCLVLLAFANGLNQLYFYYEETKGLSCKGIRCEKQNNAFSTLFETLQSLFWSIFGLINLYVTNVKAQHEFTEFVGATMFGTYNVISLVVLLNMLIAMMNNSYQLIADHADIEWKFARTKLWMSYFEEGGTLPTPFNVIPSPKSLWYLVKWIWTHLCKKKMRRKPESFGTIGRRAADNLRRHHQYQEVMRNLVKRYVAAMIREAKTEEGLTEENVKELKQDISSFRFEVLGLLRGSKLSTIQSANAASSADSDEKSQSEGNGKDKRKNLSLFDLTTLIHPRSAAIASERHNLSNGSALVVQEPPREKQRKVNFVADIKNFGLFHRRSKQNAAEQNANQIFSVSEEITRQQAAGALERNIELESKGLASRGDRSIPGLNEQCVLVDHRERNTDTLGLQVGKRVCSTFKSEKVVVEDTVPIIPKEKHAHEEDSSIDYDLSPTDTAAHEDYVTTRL
#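 Technique: kinetic Fluo4 calcium fluorescence; Test system: TRPC4beta and mu-opioid receptor HEK293 stable cells; Measure: B-scored integrated calcium fluorescence ratio; Benchmarks: low control buffer alone, high control maximal DAMGO; Schedule: 45 min room-temperature Fluo4 loading, 110 s read.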
# TRPC4 potent = positive allosteric modulators of TRPC4, primary screen, cell-based, mouse TRPC4beta, HEK293 mu-opioid, Fluo-4 calcium; DAMGO EC20, Fluo-4 Ca2+ flux; hits give high values; B-score at 10 µM; 0.42% of 310,000 active;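 active = B-score of calcium response area above 5 SD of library B-scores, with initial fluorescence ratio within 5 SD of library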;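 note: B-score of integrated fluorescence ratio over time as area under calcium response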
# TRPC4 block = inhibitors of mouse TRPC4 channel, primary screen, Fluo4 calcium, HEK293 TRPC4beta/mu-opioid cells; AID 2247, 2010; Short transient receptor potential channel 4 (Mus musculus), Q9QUQ5; B-score at 10 µM; DAMGO-evoked Fluo4 calcium flux; hits give low values; 0.39% of 300,000 active;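 active = B-score over 3 SD under the library average, no early fluorescence shift, positive overall ratio signal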
#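 Assay system: Stable TRPC4beta/mu-opioid receptor HEK293 cells | Reagent: DAMGO in two steps, submaximal then maximal | Compound dosing: Single concentration per test compound | Signal: Fluo4 Ca2+ flux fluorescence | Evaluation: Per-well B score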
# TRPC6 inhibitor = mouse TRPC6 channel inhibitors, primary screen, cell-based, HEK293, membrane potential dye. AID 2553, 2010. B-score at 10 µM. ACh-evoked depolarization; hits give low values. Short transient receptor potential channel 6 (Mus musculus), Q61143. 1.1% of 310,000 active;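 active = B-score under library mean minus 3 SD, initial fluorescence not abnormally high, positive integrated signal ratio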;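 note: B-score derived from integrated fluorescence ratio over the kinetic read; more negative B-score means stronger inhibition of depolarization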
# TRPC4 spec 2 = second selectivity test of TRPC6 inhibitors: effect on mouse TRPC4. AID 2776. 42% of 920 active. HEK293 TRPC4/MOR, membrane potential dye fluorescence; channel activated by saturating DAMGO dose. shares compounds with TRPC6 inhibitor. inhibition, % at 10 µM;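 active = compounds whose fluorescence signal differed from control wells by over 3 SD, either direction, in both duplicate plates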
# TRPC4 spec = mouse TRPC4 modulation by TRPC6 hits, confirmation, selectivity assay for TRPC6 inhibitor project, cell-based, HEK293 TRPC4/mu-opioid, membrane potential dye; shares compounds with TRPC6 inhibitor; activity change, negative = inhibition, % at 10 µM; AID 2777, 2010; membrane potential fluorescence; 61% of 920 active;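 active = rise or fall in signal beyond 3 SD of buffer-only wells in both replicate plates, either sign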;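 note: integrated kinetic ratio of fluorescence range over baseline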
# HEK293 MPD ctr 2-1 = nonspecific membrane potential effects, parental HEK293, confirmation, counter-screen for TRPC6 inhibitor project, cell-based, second counter screen. shares compounds with TRPC6 inhibitor. parental HEK293 membrane potential dye fluorescence; maximal acetylcholine challenge after compound addition. signal change vs control, % at 10 µM. 31% of 920 active;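 active = membrane potential signal moving either way by over 3 SD of the maximum-effect control, in both duplicate plates, meaning non-specific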
# HEK293 MPD ctr-1 = membrane potential modulation in parental HEK293, confirmation, counter-screen for TRPC6 inhibitor project, cell-based | 60% of 920 active | parental HEK293 membrane potential dye fluorescence | shares compounds with TRPC6 inhibitor | membrane potential signal change, % at 10 µM | AID 2780, 2010;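 active = membrane potential signal shifting up or down by more than 3 SD of buffer-only wells, on both duplicate plates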
# HEK293 MPD ctr-2 = parental HEK293 membrane potential modulation, confirmation, counter-screen for TRPC6 modulator project, cell-based; 51% of 2,400 active; membrane potential signal change, % at 10 µM; shares compounds with TRPC6 inhibitor; membrane potential dye fluorescence; AID 488924, 2010;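 active = membrane potential signal moves up or down beyond 5 SD from buffer-only wells, on both duplicate plates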
# HEK293 MPD ctr 2-2 = second counter-screen for TRPC6 modulators: effect in parental HEK293 cells | shares compounds with TRPC6 inhibitor | membrane potential dye fluorescence; after compound, maximal acetylcholine stimulation | inhibition, % at 10 µM | 14% of 2,400 active | AID 488926;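 active = membrane potential signal drops by more than 5 SD from the mean control signal, in both duplicate plates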;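 note: plate controls were acetylcholine ECmax control wells for no effect and buffer only wells for full effect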
# TRPC4 ctr mod = TRPC4 modulation by TRPC6 hit compounds, confirmation, selectivity assay for TRPC6 modulator project, cell-based, HEK293 TRPC4/mu-opioid, membrane potential dye, mouse. shares compounds with TRPC6 inhibitor. membrane potential fluorescence. percent change from control (negative = decrease, positive = increase), % at 10 µM. 69% of 2,400 active;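 active = membrane potential signal moved up or down beyond 5 SD of buffer control wells, in both duplicate plates, actives on both sides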;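 note: plate controls were assay buffer wells for no effect and DAMGO maximal-effect wells for full effect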
# TRPC4 ctr inh 2 = mouse TRPC4 off-target activity of TRPC6 modulators, second screen; inhibition, % at 10 µM; shares compounds with TRPC6 inhibitor; HEK293 TRPC4/mu-opioid, membrane potential dye fluorescence; stimulated with maximal-effect DAMGO; 55% of 2,400 active;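 active = drop in membrane potential signal beyond 5 SD of the control wells in both duplicate plates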;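 note: TRPC4 counter screen for TRPC6 hits run under conditions tuned for TRPC6 not TRPC4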
# TRPC6 inh conf = mouse TRPC6 channel inhibitors, confirmation, HEK293 cells, membrane potential dye, duplicate | AID 488960, 2010 | 43% of 3,300 active | shares compounds with TRPC6 inhibitor | ACh-evoked depolarization | inhibition, % at 10 µM;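 active = fluorescence ratio falls more than 5 SD below the full-stimulation control mean, in both duplicate runs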;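 note: integrated fluorescence ratio of peak minus minimum over baseline after agonist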
# TRPC6 act confirm = mouse TRPC6 channel activators, confirmation, HEK293 cells, membrane potential dye, duplicate | 11% of 2,800 active | HEK293-TRPC6 membrane potential dye fluorescence, FDSS | shares compounds with TRPC6 inhibitor | AID 488961, 2010 | activation, % at 10 µM;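 active = ratio signal rise beyond 5 SD above unstimulated control wells' mean, seen in both duplicate runs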;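 note: plate controls were buffer EC0 wells for no effect and acetylcholine ECmax response for full effect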
# * hit, by the source's call; i = inactive; . = not tested or not shown.
SMILES,TRPC6 act,TRPC4 act,TRPC4 potent,TRPC4 block,TRPC6 inhibitor,HEK293 MPD ctr-2,HEK293 MPD ctr 2-2,TRPC4 ctr mod,TRPC4 ctr inh 2,TRPC6 inh conf,TRPC6 act confirm,others
Cc1c2c(n3c(nc4ccccc43)c1C#N)N(CCN(C)C)CC2,i,i,i,i,-11*,-324%*,95%*,-60%*,71%*,70%*,i,
COc1cccc(C=O)c1OCCCOc1cccc2cccnc12,i,i,i,i,i,.,.,.,.,.,.,
CC(=O)N1CCc2ccc(S(=O)(=O)N3CCN(C)CC3)cc21,i,i,i,i,-5.1*,123%*,i,40%*,i,i,.,
CC(C)Cc1ccccc1O,i,i,i,i,i,.,.,.,.,.,.,
CN1CCN(c2nc3c(c(=O)[nH]c(=O)n3C)n2CCSc2nnnn2-c2ccccc2)CC1,i,i,i,i,-8.5*,-236%*,i,-27%*,62%*,60%*,i,
Cc1c(NC(=O)C2(c3ccccc3)CCOCC2)c(=O)n(-c2ccccc2)n1C,i,i,i,i,i,.,.,.,.,.,.,
Cc1ccc(O)c([C@H](CCN(C(C)C)C(C)C)c2ccccc2)c1,i,i,i,i,-6.2*,174%*,96%*,33%*,41%*,87%*,.,
Cc1ccc(-c2noc(CCC(=O)N3CCCc4ccccc43)n2)cc1,i,i,i,i,-6.4*,104%*,i,12%*,i,66%*,.,
O=C(CN(c1cccc([N+](=O)[O-])c1)S(=O)(=O)c1ccccc1)N1CCCCC1,i,i,i,i,i,.,.,.,.,.,.,
CN(C)CCCNc1nc2sc3c(c2c(=O)n1CCc1ccccc1)CCCCC3,i,i,i,i,-7*,.,.,.,.,i,i,TRPC4 spec 2=74%*;TRPC4 spec=-11%*;HEK293 MPD ctr 2-1=i;HEK293 MPD ctr-1=i
CCN(CC)c1ccc(-c2nc3cnccc3n2C)cc1,i,i,i,i,-5.9*,-170%*,i,-30%*,34%*,i,i,
O=C(O)C(C(O)c1ccc([N+](=O)[O-])cc1)[n+]1ccccc1 (centres undefined),i,i,i,i,i,.,.,.,.,.,.,
CCOc1ccccc1C(=O)Oc1ccc2ccc(=O)oc2c1,i,i,i,i,i,.,.,.,.,.,.,
COc1ccc(-c2noc(N3CCC(C(=O)NC(C)c4ccccc4)CC3)n2)cc1 (centres undefined),i,i,i,i,i,.,.,.,.,.,.,
C[N+]1(CCCOC(=O)C2(c3ccccc3)CCCC2)CCOCC1,i,i,i,i,-5.4*,i,i,i,i,i,i,
CN(C)CCCN(C(=O)c1cccs1)c1nc2cc3c(cc2s1)OCO3,i,i,i,-8*,-9.7*,i,i,-19%*,64%*,42%*,i,
Cc1cc(C)nc(/N=C(\N)Nc2ccc(SC(F)F)cc2)n1,i,43*,i,i,-6.4*,-132%*,i,-23%*,48%*,i,i,
N=c1c(C(=O)NCCN2CCOCC2)cc2c(=O)n3ccccc3nc2n1CCc1ccccc1,i,i,i,i,-7.8*,.,.,.,.,99%*,i,TRPC4 spec 2=64%*;TRPC4 spec=-20%*;HEK293 MPD ctr 2-1=-78%*;HEK293 MPD ctr-1=-246%*
COc1ccc(NC(=O)CC2Nc3cccc4cccc(c34)NC2=O)cc1 (centres undefined),i,i,i,i,i,.,.,.,.,.,.,
Cc1nnc(-c2ccc(Cl)cc2)nc1NCCN(C)C,i,i,i,i,-5*,i,i,i,i,i,i,
CCOCCCNC(=O)CN1C(=O)COc2ccc(S(=O)(=O)N3CCOCC3)cc21,i,i,i,i,i,.,.,.,.,.,.,
CC(C)c1ccc2c(c1)C1(NN=C(c3ccccc3)S1)C(=O)N2 (centres undefined),i,i,11*,i,-5.7*,-150%*,i,-33%*,75%*,46%*,i,
COc1ccc(NC(=O)C2CCCN(CCCc3ccccc3)C2)cc1OCC(C)C (centres undefined),i,i,i,i,-7.3*,.,.,.,.,i,i,TRPC4 spec 2=76%*;TRPC4 spec=i;HEK293 MPD ctr 2-1=226%*;HEK293 MPD ctr-1=i
